# High-throughput results deposited in PubChem BioAssay by several laboratories.
# Glyco luc inh – N-linked glycosylation inhibition; reporter increase, % at 12.5 µM; 0.23% of 360,000 active; AID 588692; D54 ERlucT glycosylation luciferase reporter, 24 h; percent of 100 nM tunicamycin response;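 active = mean luciferase reporter signal, scaled so untreated is 0 and the glycosylation-blocking control 100, at or above a set limit in every replicate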;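 note: luciferase carries N-glycosylation sites so blocking glycosylation raises the light; 0% = median of neutral control wells and 100% = median of 100 nM tunicamycin wells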
# T cell HTS – T cell immune modulators affecting CD8 T cell-vesicle binding | 2C CD8+ T cell-vesicle binding, flow cytometry; hits give low values | response (vesicle binding), % at 7 µM | 0.068% of 330,000 active | AID 2052;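 active = response, share of CD8 T cells binding vesicles, and their 90th percentile fluorescence all below set limits, cut at about 80% in these data, passing the limit was not always enough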;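 note: values below 100% mean blocked vesicle binding to the CD8+ T cells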
#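 Also added: QL9-peptide-loaded Drosophila micro-vesicles bearing Ld, ICAM-1 and B7-1; Test system: purified 2C TCR transgenic mouse naive CD8+ T cells; Measured by: cytometric PE anti-B7-1 and Alexa647 anti-CD8 signals after 1% paraformaldehyde fixation; Timing: binding step 1.5 h, 37 °C, antibody labelling 20 min, ice.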
# ALR H2O2 inh – human ALR oxidase inhibition via reduced H2O2; 3.8% of 290,000 active; AID 485317; purified ALR, DTT oxidation, H2O2 HRP-luminol luminescence; inhibition, % (concentration not given with the values);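 active = mean replicate inhibition above about 79%, with every replicate also reaching it, limit read from the data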
# Target sequence (P55789 whole entry, looked up): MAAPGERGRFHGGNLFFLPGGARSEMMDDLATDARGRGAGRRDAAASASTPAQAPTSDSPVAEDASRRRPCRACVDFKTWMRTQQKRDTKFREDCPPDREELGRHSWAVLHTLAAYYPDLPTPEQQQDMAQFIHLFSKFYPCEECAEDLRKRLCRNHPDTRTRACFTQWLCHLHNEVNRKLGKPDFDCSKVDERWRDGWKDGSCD
# * hit, by the source's call; i = inactive; ? = inconclusive; . = no result shown. Only a selection was taken, and hits are over-represented in it overall.
SMILES,Glyco luc inh,T cell HTS,ALR H2O2 inh
O=C(CCc1ccccc1)Nc1ccccc1,-0.8,328.6,-16.4
CN(C)c1ccc(C(C[N+](=O)[O-])c2c(N)n(C)c(=O)n(C)c2=O)c(F)c1C#N (stereo not drawn),27.9*,291.3,.
CN(C)c1ccc(/C=C/C(=O)c2cccnc2)cc1,0.0,156.7,99.2*
O=C1CSC(c2cccnc2)N1c1cccc(Cl)c1 (stereo not drawn),1.4,213.1,98.6*
N#C/C(=C\c1ccc(N2CCCCC2)o1)C(N)=O,0.8,170.6,90.1*
CC(Oc1cccc(Cl)c1)C(=O)N(C)CC(=O)Nc1ccc(N2CCOCC2)cc1 (stereo not drawn),0.4,281.1,93.2*
O=C(CSCCO)Nc1cccc(C(F)(F)F)c1,-1.1,424.7,1.8
CCN(CC(=O)Nc1ccc2c(c1)OCCO2)Cc1nc2cc(Cl)ccc2c(=O)[nH]1,0.0,423.5,.
CC(=O)NS(=O)(=O)c1ccc(NC(=O)c2cc(-c3ccc(C)cc3)nc3ccccc23)cc1,0.0,195.1,97.8*
Cc1cnn(CCC(=O)NNC(=S)Nc2ccc(F)cc2)c1,0.2,119.2,81.6*
Nc1nn(-c2ccccc2)c(N)c1N=Nc1cccc(F)c1,14.4,615.7,9.7
Cc1cc(S(=O)(=O)N2CCN(CC(=O)N(C)Cc3ccccc3)CC2)ccc1Br,-2.7,.,.
Cc1ccccc1N=C1Nc2ccccc2N[C@]12C[C@H]1CCC(=O)N3CC[C@@H](C2)[C@@H]13,-0.8,.,.
O=C(CNC(=O)c1ccccn1)N/N=C/c1ccc2c(c1)OCO2,0.2,173.6,71.9
Cc1ccc(N(CC2=NCCN2)c2cccc(O)c2)cc1,2.6,514.4,98.3*
Cc1ccc2[nH]c(C(=O)O)c(-c3ccccc3)c2c1,0.7,152.6,98.3*
CC[C@]12c3[nH]c4ccccc4c3CCN1C(=O)C(CC(=O)NCCCN(C)C)C[C@@H]2C(=O)N1CCN(C(=O)C2CC2)CC1 (stereo partly drawn),0.0,378.6,-4.5
COc1cccc(C(=O)NNc2c3ccccc3nc3ccccc23)c1,5.0,210.3,0.4
Cc1ccc(N=Cc2sccc2C)cc1C,1.3,286.5,-12.6
OC(c1ccc(CN2CCCCC2)cc1)c1ncc(-c2ccccc2)[nH]1 (stereo not drawn),-1.0,.,.
CN(C)C(=O)C12CCC(C)(C(=O)C1Br)C2(C)C (stereo not drawn),1.9,i,-3.6
O=C(CCN1C(=O)[C@@H]2Cc3ccccc3CN2C1=O)N[C@@H](C(=O)O)c1ccccc1,4.1,267.8,-26.9
Cc1ccsc1C(=O)OCC(=O)N1CCN(c2ccccc2)CC1,-0.3,158.4,?
CCN(C[C@H]1N[C@@](CC)(C(=O)OC)[C@H]2C(=O)N(Cc3ccccc3)C(=O)[C@@H]12)C(=O)Nc1ccc(Cl)cc1,1.6,395.2,.
Cc1ccc2nc(Nc3ccc(C)c(C)c3)c3nncn3c2c1,5.4,727.5,-8.8
SMILES,Glyco luc inh,T cell HTS,ALR H2O2 inh
O=C(Oc1ccc(-c2nnco2)cc1)c1cc(S(=O)(=O)N2CCOCC2)ccc1F,-0.1,.,.
COCCCn1c(=O)/c(=C/c2ccccc2OC(F)F)s/c1=C(\C#N)C(=O)NCCOC,1.2,.,.
O=[N+]([O-])c1ccc(Cl)c(/C=N/n2c(C3CCCCC3)n[nH]c2=S)c1,0.2,i,98.6*
C=CS(=O)(=O)c1c2cc(OC)ccc2nc2ccc(OC)cc12,53.1*,.,.
O=c1c(-c2ccc(O)cc2O)coc2cc(O)cc(O)c12,-4.3,219.6,81.5*
COc1ccc(S(=O)(=O)N2CCN(C(=O)CSC(=S)N3CCCC3)CC2)cc1,1.5,152.0,-3.8
CCOc1ccc(CN2CCC(Cc3ccccc3)CC2)cc1,-3.0,234.0,-3.6
CCCCOP(=O)(c1ccc(N(C)C)cc1)C(O)c1ccc(N(C)C)cc1 (stereo not drawn),1.8,181.4,92.3*
Cc1cc(C(=O)COC(=O)c2cccc(O)c2)c(C)n1C1CC1,-18.8,895.5,3.9
Cn1c(CNC(=O)OC(C)(C)C)nnc1SCC(=O)N1CCOCC1,0.1,530.4,-6.7
O=C(O)c1ccc(-n2c(/C=C/c3ccccc3)nc3ccccc3c2=O)cc1,0.8,218.7,98.9*
COc1ccccc1N1CCN(C/C=C/c2ccc(N(C)C)cc2)CC1,.,269.1,98.6*
O=C1CCCc2c1sc1nc3n(c(=O)c21)CCCCC3,-1.4,219.0,-3.3
COc1cc(/C=N/n2nnnc2N)ccc1O,0.3,474.7,99.4*
CN(Cc1cnc2nc(N)nc(N)c2n1)c1ccc(C(=O)NC(CCC(=O)O)C(=O)O)cc1 (stereo not drawn),-0.9,.,.
CN(Cc1nc2ccccc2c(=O)[nH]1)C(=O)c1cc(C2CC2)nn1-c1ccccc1,-2.5,460.4,17.9
Cc1ccc(C(=O)N/C(=C/c2ccco2)C(=O)NCCc2c[nH]c3ccccc23)cc1,44.8*,194.1,.
CC(=O)N1CCN=C1SCc1ccccc1F,0.6,406.3,99.0*
